These results are taken from ChEMBL document CHEMBL3045640, “Synthesis and insecticidal activity of novel carbamate derivatives as potential dual-binding site acetylcholinesterase inhibitors” (J Agric Food Chem, 2010).

In one test the target is Acetylcholinesterase (Musca domestica, UniProt Q7YWJ9). Briefly: Dual-site binding inhibition of AChE in Musca domestica (house fly) brain. Type of test: tissue-based. A digest of the protocol: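 Enzyme was prepared from heads of adult houseflies, females and males in a 1:1 ratio. The inhibition procedure followed previously reported methods.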
The subject of another test is Lipaphis erysimi. The test is described as follows: In vivo insecticidal activity against apterous adult stage of Lipaphis erysimi (mustard aphids) in chinese cabbage leaves assessed as mortality at 300 mg/l at 25 degC treated for 10 secs measured after 24 hr. The class given is functional. A digest of the protocol:
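Aphids were reared at 25 (±1) °C, 60 (±5)% RH and a 14 h photoperiod. Acetone stocks at 10 g/L were diluted with water containing 0.1% Triton X-100. Chinese cabbage leaf disks carrying 35 apterous adults were dipped for 10 s, dried, then held at 25 °C. Mortality was scored at 24 h against untreated controls. Three replicates were run, and corrected mortality was calculated.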

Test [1] concerns the target Acetylcholinesterase (Musca domestica) (UniProt Q7YWJ9). The test is described as follows: Ratio of MH IC50 to compound IC50 for AChE in Musca domestica (house fly) brain.
For test [2] the target is unchanged. The test is described as follows: Dual-site binding inhibition of AChE in Musca domestica (house fly) brain at 100 mg/l.
Test [3] shares this target. Briefly: Ratio of MT IC50 to compound IC50 for AChE in Musca domestica (house fly) brain.

Chain of Acetylcholinesterase (Musca domestica) (Q7YWJ9 1-692): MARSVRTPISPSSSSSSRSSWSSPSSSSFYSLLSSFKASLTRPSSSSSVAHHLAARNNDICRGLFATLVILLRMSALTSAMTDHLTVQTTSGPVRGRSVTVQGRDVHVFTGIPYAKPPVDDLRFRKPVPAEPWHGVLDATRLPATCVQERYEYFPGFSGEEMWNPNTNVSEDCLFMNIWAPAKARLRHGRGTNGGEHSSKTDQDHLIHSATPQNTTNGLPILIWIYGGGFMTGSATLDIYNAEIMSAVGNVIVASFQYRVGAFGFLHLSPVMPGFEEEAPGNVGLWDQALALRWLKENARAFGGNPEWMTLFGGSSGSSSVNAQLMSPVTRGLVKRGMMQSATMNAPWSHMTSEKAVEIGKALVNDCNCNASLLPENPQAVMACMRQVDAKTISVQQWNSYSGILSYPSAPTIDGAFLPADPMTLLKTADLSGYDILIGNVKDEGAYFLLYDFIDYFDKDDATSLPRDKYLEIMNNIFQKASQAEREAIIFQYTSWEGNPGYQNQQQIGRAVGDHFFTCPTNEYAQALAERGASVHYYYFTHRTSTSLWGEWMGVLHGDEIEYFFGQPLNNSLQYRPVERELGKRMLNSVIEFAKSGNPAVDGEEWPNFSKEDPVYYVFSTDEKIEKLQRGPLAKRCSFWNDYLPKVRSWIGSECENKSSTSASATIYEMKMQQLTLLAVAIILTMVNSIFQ
Chain of Acetylcholinesterase (Q7YWJ9 whole entry): as the sequence (Q7YWJ9 1-692) above

One may read the IC50 as the concentration at which inhibition is half-maximal. One may read the mortality as the percentage killed. On to `CNC(=O)Oc1cccc(C)c1` [METOLCARB], for which, at Acetylcholinesterase, the IC50 was found to be 150 µM. In addition, the mortality at 300 µg/mL with Lipaphis erysimi came to 97%.
As a reminder, the inhibition is the relative decrease from the control value, in per cent. Low values mean a weak effect, high ones a strong effect. At Acetylcholinesterase, `CNC(=O)Oc1cccc(OCCCCOc2ccc(C(F)(F)F)cc2)c1` gave an IC50 of 107 µM. Moreover, the mortality at 300 µg/mL in the test on Lipaphis erysimi was found to be 92%. In addition, the Ratio IC50 was 7 in test [1] and 1 in test [3]. Further, the inhibition in test [2] was 62%.
With `CNC(=O)Oc1cccc(OCCCCOc2ccccc2[N+](=O)[O-])c1`, the IC50 at Acetylcholinesterase is 61 µM. For the same compound, in the test on Lipaphis erysimi, the mortality at 300 µg/mL amounted to 93%. The figures for the Ratio IC50 in test [1] and in test [3] were 13 and 2, respectively. In test [2], the inhibition stood at 80%.
In test [2], `CNC(=O)Oc1ccc(OCCCOc2ccc(C(F)(F)F)cc2)cc1` yielded an inhibition of 2%.
For `CN(C)C(=O)Oc1cccc(OCCCOc2ccc(C(F)(F)F)cc2)c1`, in test [2], the inhibition is 27%.
Regarding `CNC(=O)Oc1cccc(OCCCCOc2cccc([N+](=O)[O-])c2)c1`, on Acetylcholinesterase, the IC50 worked out at 12 µM. In addition, in the test with Lipaphis erysimi, the mortality at 300 µg/mL was found to be 98%. For the same compound, the Ratio IC50 in test [1] came out at 62; in test [3], 12. Also, the inhibition in test [2] came out at 92%.
Consider `CN(C)C(=O)Oc1ccc(OCCOc2ccc(C(F)(F)F)cc2)cc1`, for which, in test [2], the inhibition amounted to 6%.
Compound `CNC(=O)Oc1ccc(OC/C=C/COc2ccc(C(F)(F)F)cc2)cc1` registered an inhibition in test [2] of 3%.
Take `CNC(=O)Oc1ccccc1` [PHENYL METHYLCARBAMATE]: on Acetylcholinesterase, the IC50 stood at 766 µM. The mortality at 300 µg/mL in the test on Lipaphis erysimi was determined as 76%. This compound also returned an inhibition in test [2] of 46%.
In test [2], `CN(C)C(=O)Oc1ccccc1OC/C=C/COc1ccc(C(F)(F)F)cc1` showed an inhibition of 7%.
Same read-out and setting: to `CNC(=O)Oc1ccc(OCCOc2ccc(C(F)(F)F)cc2)cc1` belongs 2%; to `CNC(=O)Oc1ccc(OCCCCOc2ccc(C(F)(F)F)cc2)cc1`, 4%.
In turn, `CNC(=O)Oc1cccc(OC/C=C/COc2ccc(C(F)(F)F)cc2)c1` registered an inhibition in test [2] of 12%.
On the same count and under the same terms, to `CNC(=O)Oc1cccc(OCCOc2ccc(C(F)(F)F)cc2)c1` belongs 20%; to `CNC(=O)Oc1ccccc1OCCOc1ccc(C(F)(F)F)cc1`, 13%.
`CNC(=O)Oc1cccc(OCCCOc2ccc(C(F)(F)F)cc2)c1` came in with an IC50 on Acetylcholinesterase of 105 µM. The mortality at 300 µg/mL in the test on Lipaphis erysimi worked out at 85%. Further, the Ratio IC50 in test [1] turned out to be 7; in test [3], 1. For the same compound, the inhibition in test [2] worked out at 61%.
On to `CNC(=O)Oc1ccccc1OCCCOc1ccc(C(F)(F)F)cc1`, for which, in test [2], the inhibition is 25%.
With `CN(C)C(=O)Oc1ccccc1OCCCCOc1ccc(C(F)(F)F)cc1`, the inhibition in test [2] worked out at 7%.
In test [2], `CN(C)C(=O)Oc1ccc(OCCCOc2ccc(C(F)(F)F)cc2)cc1` had an inhibition of 1%.
As to `CNC(=O)Oc1cccc(OCCCCOc2ccccc2OC)c1`, the inhibition in test [2] was determined as 46%.
Still for that read-out and setting: to `CN(C)C(=O)Oc1ccc(OCCCCOc2ccc(C(F)(F)F)cc2)cc1` belongs 6%; to `CN(C)C(=O)Oc1cccc(OC/C=C/COc2ccc(C(F)(F)F)cc2)c1`, 13%; to `CNC(=O)Oc1ccccc1OCCCCOc1ccc(C(F)(F)F)cc1`, 19%.
The compound `CN(C)C(=O)Oc1ccccc1OCCCOc1ccc(C(F)(F)F)cc1` registered an inhibition in test [2] of 25%.
On the same count and under the same terms, the figure for `CN(C)C(=O)Oc1cccc(OCCOc2ccc(C(F)(F)F)cc2)c1` is 8%.
Still for that read-out and setting: the figure for `CN(C)C(=O)Oc1ccccc1OCCOc1ccc(C(F)(F)F)cc1` is 15%; for `CNC(=O)Oc1ccccc1OC/C=C/COc1ccc(C(F)(F)F)cc1` it is 17%.
In turn, `CNC(=O)Oc1cccc(OCCCCOc2ccc([N+](=O)[O-])cc2)c1` had an IC50 at Acetylcholinesterase of 46 µM. For the same compound, in the test on Lipaphis erysimi, the mortality at 300 µg/mL came to 92%. In addition, the Ratio IC50 was determined as 17 in test [1] and 3 in test [3]. Also, the inhibition in test [2] was found to be 80%.
Consider `CNC(=O)Oc1cccc(OC/C=C/COc2ccc([N+](=O)[O-])cc2)c1`, for which, in test [2], the inhibition amounted to 45%.
The same measure, in the same setting: the figure for `CNC(=O)Oc1cccc(OCCCCOc2ccc(Cl)cc2)c1` is 30%; for `CN(C)C(=O)Oc1cccc(OCCCCOc2ccc(C(F)(F)F)cc2)c1` it is 20%.
Compound `CNC(=O)Oc1cccc(OCCCOc2ccc([N+](=O)[O-])cc2)c1` registered an IC50 on Acetylcholinesterase of 70 µM. Further, the mortality at 300 µg/mL in the test with Lipaphis erysimi worked out at 89%. Further, the Ratio IC50 stood at 11 in test [1] and 2 in test [3]. Moreover, the inhibition in test [2] was 69%.
Regarding `CN(C)C(=O)Oc1ccc(OC/C=C/COc2ccc(C(F)(F)F)cc2)cc1`, in test [2], the inhibition was 0%.
